This is an account of results in publication PMC6387783 (Chemistry & biodiversity, 2018).

The test system of data set [1] is HEK293 cells. It is filed as cell-based, human. Particulars: peptide 2 μM with R18 1 μM vs peptide alone, HBSS, 10 min, 37 °C. A digest of the protocol:
(§1)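 Cells are seeded in μ-slide wells at 20% confluency (HEK293 in poly-L-lysine-coated wells) and grown 24 h, then washed with HBSS (Ca/Mg). Test peptide at 2 μM in HBSS, alone or with R18 1 μM, 10 min, 37 °C, dark; negative control R18 only. Cells washed five times, then live spinning-disk confocal imaging at 37 °C (FAM ex 488 nm, em 525/50 nm). Single-cell intensities background-corrected and normalized to control mean; 30 cells/condition; Kruskal–Wallis test.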

The subject of data set [2] is MCF-7 cells. It is filed as cell-based, human. Particulars: peptide 2 μM with R18 1 μM vs peptide alone, HBSS, 10 min, 37 °C. Put shortly: as §1
Data set [3] relates to mice. Particulars: intravenous (tail-vein injection), ref [1]; cited from earlier work.

In the case of FAM-octaarginine amide [compound 1], the “effect of membrane dye R18 on peptide permeation” value in data set [1] and in data set [2] was “significantly intensified permeation” in each case. In data set [3], the toxicity result is given as “highly toxic”.
